Results reported in PMC3374645 (European Journal of Pharmaceutical Sciences, 2012).
In brackets after ≈: the same amount, converted by molar mass. Read-outs that look alike come from different tables or passages of the source.

Legend:
[1] = comparison value, no reference given; cited from earlier work
[2] = 2008, cited from earlier work
[3] = Partition coefficient in octanol:water system; type: physicochemical; details: pH 7.0
Method in brief: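 Test compound (1.0 mg) was added to 4.0 mL of a 1:1 octanol:water mixture at pH 7.0 and shaken vigorously for 30 min. Phases were separated by centrifugation, passed through 0.1 µm filters and quantified by reverse-phase C18 HPLC (90% acetonitrile, 242 nm).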

[4] = Parallel artificial membrane permeability assay; type: in vitro ADME; details: PAMPA, pH 7.4, 4 h
[5] = Simultaneous three-compartment model fit of i.v. and oral data; type: in vivo, Sprague–Dawley rats; details: rat
Method in brief: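 Pooled i.v. (5.0 mg/kg) and oral (20, 40, 60 mg/kg gavage) rat plasma data were fitted simultaneously by generalized least squares with variance error models. The structural model had three compartments with combined zero-order/Michaelis–Menten limited systemic uptake. Models were discriminated by goodness-of-fit plots, residuals, SE, CV%, CI95% and lowest AIC.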

[6] = Three-compartment model fit after i.v. administration; type: in vivo, Sprague–Dawley rats; details: rat, i.v. 5.0 mg/kg
Method in brief: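 Rats received a tail-vein injection of 5.0 mg/kg in ethanol/TPGS/water vehicle. Plasma was taken from 0.017 to 24 h and assayed by HPLC. Concentration–time data were fitted by generalized least squares to three-compartment mass-balance differential equations, seeded with noncompartmental estimates. Parameters are reported with CV%; Vss was taken as the sum of the compartment volumes.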

Caco-2 monolayers = experiment: Bidirectional permeability in Caco-2 monolayers; type: in vitro ADME
[7] = Noncompartmental pharmacokinetics after oral administration; type: in vivo, Sprague–Dawley rats; details: rat
Method in brief: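 Male Sprague–Dawley rats (240–350 g, n = 5/group) were fasted overnight and gavaged with 2% (w/v) test compound in ethanol/TPGS/water. Tail-vein plasma was sampled predose and 0.25–24 h, precipitated with acetonitrile, and run on C18 HPLC at 242 nm (nimesulide internal standard; 0.05–8.00 μg/mL calibration). Per-rat SHAM analysis used log-trapezoidal AUC, with CL = Dose/AUC.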

[8] = Saturation solubility, shake-flask in buffers, HPLC; type: physicochemical
Method in brief: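 Shake-flask method: excess test compound was placed in 1.0 mL citrate, HEPES or phosphate buffer at pH 2.0–8.0 and shaken 24 h at 25.0 ± 0.1 °C, 1500 rpm. Suspensions then stood unshaken overnight before centrifugation. Supernatants were filtered (0.1 µm) and measured by reverse-phase C18 HPLC at 242 nm.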

Which results are given for `c1ccc2c(Cc3c[nH]c4ccccc34)c[nH]c2c1` [DIM, 3,3′-diindolylmethane]?
Log K0/w [1]: ≈ 4.0; Cmax ([2]; single 100 mg dose ref Reed et al.): 32 ng/mL; Cmax ([2]; single 200 mg dose ref Reed et al.): 104 ng/mL; Cmax ([2]; single 300 mg dose ref Reed et al.): 108 ng/mL

What does the source list for `c1ccc(-c2ccc(C(c3c[nH]c4ccccc34)c3c[nH]c4ccccc34)cc2)cc1` [DIM-P, DIM-C-pPhC6H5]?
experimental Log K0/w [3]: 6.79 ± 0.12 and ≈ 7.0; donor-to-receptor apparent permeability (Papp) ([4]; stirred water layer): 2.69 ± 0.08 × 10^−6 cm/s; donor-to-receptor apparent permeability (Papp) ([4]; unstirred water layer): 0.58 ± 0.07 × 10^−6 cm/s; zero-order absorption site access rate ([5]; oral 20 mg/kg): 14 mg/h/kg; zero-order absorption site access rate ([5]; oral 40 mg/kg): 28 mg/h/kg; zero-order absorption site access rate ([5]; oral 60 mg/kg): 42 mg/h/kg; CLC ([5]; simultaneous fit i.v. 5.0 and oral 20, 40, 60 mg/kg): 0.77 mL/min/kg; Abmax (maximum absorption rate at saturation) ([5]; simultaneous fit i.v. and oral): 60.65 µg/min/kg; CLd1 ([5]; simultaneous fit i.v. and oral): 0.606 mL/min/kg; CLd2 ([5]; simultaneous fit i.v. and oral): 0.319 mL/min/kg; FBIO ([5]; simultaneous fit i.v. and oral): 0.126; SD50 (amount of drug at the absorption site at 50% saturation) ([5]; simultaneous fit i.v. and oral): 8.6797 mg/kg; Tsite (time required for drug to reach absorption site) ([5]; simultaneous fit i.v. and oral): 85.20 min; V1 ([5]; simultaneous fit i.v. and oral): 0.64606 L/kg; V2 ([5]; simultaneous fit i.v. and oral): 0.0285 L/kg; VC ([5]; simultaneous fit i.v. and oral): 0.0139 L/kg; apparent distributional phase [6]: < 2 h; VSS ([6]; secondary parameter): 0.68285 L/kg; t1/2 ([6]; secondary parameter): 10.653 h; CLC ([6]; three compartment model): 0.74 mL/min/kg; CLd1 ([6]; three compartment model): 0.56 mL/min/kg; CLd2 ([6]; three compartment model): 0.29 mL/min/kg; V1 ([6]; three compartment model): 0.64098 L/kg; V2 ([6]; three compartment model): 0.02822 L/kg; VC ([6]; three compartment model): 0.01365 L/kg; Peff A–B (Caco-2 monolayers; Caco-2, apical pH 5): 0.34 ± 0.06 × 10^−6 cm/s; Peff B–A (Caco-2 monolayers; Caco-2, apical pH 5): 0.53 ± 0.08 × 10^−6 cm/s; Peff A–B (Caco-2 monolayers; Caco-2, apical pH 5.8): 0.33 ± 0.07 × 10^−6 cm/s; Peff B–A (Caco-2 monolayers; Caco-2, apical pH 5.8): 0.50 ± 0.06 × 10^−6 cm/s; Peff A–B (Caco-2 monolayers; Caco-2, apical pH 6.8): 0.35 ± 0.06 × 10^−6 cm/s; Peff B–A (Caco-2 monolayers; Caco-2, apical pH 6.8): 0.52 ± 0.07 × 10^−6 cm/s; average Peff, B–A (Caco-2 monolayers; Caco-2, basolateral to apical, average): 0.51 ± 0.09 × 10^−6 cm/s; absorptive (A–B) versus secretive (B–A) transport (Caco-2 monolayers; bidirectional Caco-2, no active efflux): nearly unity; Biopharmaceutics Classification System (BCS) class (Caco-2 monolayers; from low solubility and low permeability): Class IV; AUC0–24h /Dose ([7]; oral 20 mg/kg): 2.28 ± 0.46 (min/L) *10^−3; AUMC0–24h ([7]; oral 20 mg/kg): 250.45 ± 62.42 μg × min^2/mL; AUMC0–24h/Dose ([7]; oral 20 mg/kg): 0.012 ± 0.003 min^2/mL; CL ([7]; oral 20 mg/kg): 0.8652 ± 0.0648 mL/min/kg; Cmax ([7]; oral 20 mg/kg): 7210 ± 1190 ng/mL; Cmax/dose ([7]; oral 20 mg/kg): 0.36 ± 0.06; FBIO (absolute bioavailability) ([7]; oral 20 mg/kg): 0.13 ± 0.03; MRT ([7]; oral 20 mg/kg): 5.47 ± 0.64 h; Terminal t1/2 ([7]; oral 20 mg/kg): 6.91 ± 3.84 h; Vss ([7]; oral 20 mg/kg): 0.49979 ± 0.223605 L/kg; time of maximum plasma level ([7]; oral 20 mg/kg): 2 h; AUMC0–24h ([7]; oral 40 mg/kg): 548.85 ± 207.09 μg × min^2/mL; AUMC0–24h/Dose ([7]; oral 40 mg/kg): 0.014 ± 0.005 min^2/mL; CL ([7]; oral 40 mg/kg): 0.8315 ± 0.0753 mL/min/kg; Cmax ([7]; oral 40 mg/kg): 11270 ± 1040 ng/mL; Cmax/dose ([7]; oral 40 mg/kg): 0.28 ± 0.03; FBIO (absolute bioavailability) ([7]; oral 40 mg/kg): 0.12 ± 0.03; MRT ([7]; oral 40 mg/kg): 6.29 ± 1.14 h; Terminal t1/2 ([7]; oral 40 mg/kg): 7.86 ± 3.12 h; Vss ([7]; oral 40 mg/kg): 0.54861 ± 0.16478 L/kg; time of maximum plasma level ([7]; oral 40 mg/kg): 2 h; AUC0–24h /Dose ([7]; oral 60 mg/kg): 2.32 ± 0.46 (min/L) *10^−3; AUMC0–24h ([7]; oral 60 mg/kg): 912.16 ± 299.02 μg × min^2/mL; AUMC0–24h/Dose ([7]; oral 60 mg/kg): 0.015 ± 0.005 min^2/mL; CL ([7]; oral 60 mg/kg): 0.8397 ± 0.0582 mL/min/kg; Cmax ([7]; oral 60 mg/kg): 17860 ± 1620 ng/mL; Cmax/dose ([7]; oral 60 mg/kg): 0.30 ± 0.03; FBIO (absolute bioavailability) ([7]; oral 60 mg/kg): 0.13 ± 0.03; MRT ([7]; oral 60 mg/kg): 6.43 ± 0.81 h; Terminal t1/2 ([7]; oral 60 mg/kg): 7.60 ± 2.34 h; Vss ([7]; oral 60 mg/kg): 0.54239 ± 0.12804 L/kg; time of maximum plasma level ([7]; oral 60 mg/kg): 3 h; absolute bioavailability ([7]; oral, as stated in abstract): 0.13 ± 0.06; aqueous solubility ([8]; pH 2.0, 25 °C, 24 h shake-flask): 0.28 ± 0.03 µg/mL (≈ 0.703 µM); maximum aqueous solubility ([8]; pH 8.0, 25 °C, 24 h shake-flask): 0.73 ± 0.09 µg/mL; overall solubility ([8]; pH range 2–8): less than 1.0 μg/mL

For Lucifer Yellow [reference compound], which “mean permeability of paracellular control” value (Caco-2 monolayers; Caco-2 monolayer integrity control) is on record?
The value was under 0.15 ×10⁻⁶ cm/s.
